Measurements published in ChEMBL document CHEMBL1275475, “Potent in vitro activity of tomopenem (CS-023) against methicillin-resistant Staphylococcus aureus and Pseudomonas aeruginosa” (Antimicrob Agents Chemother, 2008).
pIC50: −log10 of the molar value. ≈ marks a conversion by molar mass, not a printed value.

Assays:
[1] = tested on: Pseudomonas aeruginosa; assay: Antibacterial activity against MexA-MexB-OprM-overproducing and OprD-deficient Pseudomonas aeruginosa N041 by broth microdilution method; format: functional
In short: (§1)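 Standard broth microdilution in cation-adjusted Mueller-Hinton broth (25 mg Ca2+ and 12.5 mg Mg2+ per liter), inoculum 4×10^5 CFU/ml, against P. aeruginosa PAO1 or its laboratory mutants with defined resistance mechanisms. MIC was the lowest concentration completely inhibiting […] growth in wells. Determinations were done in duplicate.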

[2] = tested on: Pseudomonas aeruginosa; assay: Antibacterial activity against beta-lactamase and MexA-MexB-OprM-overproducing Pseudomonas aeruginosa N045 by broth microdilution method; format: functional
In short: (§2)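 Broth microdilution in cation-adjusted Mueller-Hinton broth (25 mg Ca2+ and 12.5 mg Mg2+ per liter), inoculum 4×10^5 CFU/ml. MIC was the lowest concentration completely inhibiting visible growth in wells. European clinical isolates were tested with S. aureus ATCC 29213 and P. aeruginosa ATCC 27853 as quality controls. PAO1-derived mutants were run in duplicate.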

[3] = tested on: Pseudomonas aeruginosa; assay: Antibacterial activity against OprD-deficient Pseudomonas aeruginosa MR08 by broth microdilution method; format: functional; in short: as §1
[4] = tested on: Pseudomonas aeruginosa; assay: Ratio of MIC for Pseudomonas aeruginosa COR6 to MIC for Pseudomonas aeruginosa PAO1; format: functional
In short: (§3)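 MICs were measured for PAO1-derived resistance mutants and the parent PAO1 by broth microdilution in cation-adjusted Mueller-Hinton broth (25 mg/liter Ca2+, 12.5 mg/liter Mg2+), inoculum 4×10^5 CFU/ml, in duplicate. MIC was the lowest concentration with complete growth inhibition. The ratio is the mutant MIC divided by the PAO1 MIC.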

[5] = tested on: Pseudomonas aeruginosa; assay: Ratio of MIC for Pseudomonas aeruginosa N043 to MIC for Pseudomonas aeruginosa PAO1; format: functional; in short: as §3
[6] = tested on: Pseudomonas aeruginosa; assay: Ratio of MIC for Pseudomonas aeruginosa OCR1 to MIC for Pseudomonas aeruginosa PAO1; format: functional; in short: as §3
[7] = tested on: Pseudomonas aeruginosa; assay: Antibacterial activity against beta-lactamase-overproducing Pseudomonas aeruginosa N043 by broth microdilution method; format: functional; in short: as §1
[8] = tested on: Pseudomonas aeruginosa; assay: Ratio of MIC for Pseudomonas aeruginosa MR08 to MIC for Pseudomonas aeruginosa PAO1; format: functional; in short: as §3
[9] = tested on: Pseudomonas aeruginosa; assay: Ratio of MIC for Pseudomonas aeruginosa N041 to MIC for Pseudomonas aeruginosa PAO1; format: functional; in short: as §3
[10] = tested on: Pseudomonas aeruginosa; assay: Ratio of MIC for Pseudomonas aeruginosa N045 to MIC for Pseudomonas aeruginosa PAO1; format: functional; in short: as §3
[11] = tested on: Pseudomonas aeruginosa; assay: Antibacterial activity against Pseudomonas aeruginosa N091 by broth microdilution method; format: functional; in short: as §1
[12] = tested on: Pseudomonas aeruginosa; assay: Antibacterial activity against Pseudomonas aeruginosa COR6 expressing MexC-MexD-OprJ gene by broth microdilution method; format: functional; in short: as §1
[13] = tested on: Pseudomonas aeruginosa; assay: Antibacterial activity against Pseudomonas aeruginosa N092 expressing MexE-MexF-OprN gene and OprD mutant gene and harboring nfxC mutant gene by broth microdilution method
[14] = tested on: Pseudomonas aeruginosa; assay: Ratio of MIC for Pseudomonas aeruginosa N044 to MIC for Pseudomonas aeruginosa PAO1; format: functional; in short: as §3
[15] = tested on: Pseudomonas aeruginosa; assay: Antibacterial activity against Pseudomonas aeruginosa PAO1 by broth microdilution method; format: functional; in short: as §1
[16] = tested on: Pseudomonas aeruginosa; assay: Antibacterial activity against MexA-MexB-OprM-overproducing Pseudomonas aeruginosa OCR1 by broth microdilution method; format: functional; in short: as §1
[17] = tested on: Pseudomonas aeruginosa; assay: Ratio of MIC for Pseudomonas aeruginosa N092 to MIC for Pseudomonas aeruginosa PAO1; format: functional; in short: as §3
[18] = tested on: Pseudomonas aeruginosa; assay: Antibacterial activity against beta-lactamase-overproducing and OprD-deficient Pseudomonas aeruginosa N044 by broth microdilution method; format: functional; in short: as §1
[19] = target: T1, MecA (Staphylococcus aureus, UniProt Q7DHH4); assay: Binding affinity to PBP2a in methicillin-resistant Staphylococcus aureus 12386-1 by [14C]benzylpenicillin labelled competitive assay
T1 sequence (Q7DHH4 whole entry): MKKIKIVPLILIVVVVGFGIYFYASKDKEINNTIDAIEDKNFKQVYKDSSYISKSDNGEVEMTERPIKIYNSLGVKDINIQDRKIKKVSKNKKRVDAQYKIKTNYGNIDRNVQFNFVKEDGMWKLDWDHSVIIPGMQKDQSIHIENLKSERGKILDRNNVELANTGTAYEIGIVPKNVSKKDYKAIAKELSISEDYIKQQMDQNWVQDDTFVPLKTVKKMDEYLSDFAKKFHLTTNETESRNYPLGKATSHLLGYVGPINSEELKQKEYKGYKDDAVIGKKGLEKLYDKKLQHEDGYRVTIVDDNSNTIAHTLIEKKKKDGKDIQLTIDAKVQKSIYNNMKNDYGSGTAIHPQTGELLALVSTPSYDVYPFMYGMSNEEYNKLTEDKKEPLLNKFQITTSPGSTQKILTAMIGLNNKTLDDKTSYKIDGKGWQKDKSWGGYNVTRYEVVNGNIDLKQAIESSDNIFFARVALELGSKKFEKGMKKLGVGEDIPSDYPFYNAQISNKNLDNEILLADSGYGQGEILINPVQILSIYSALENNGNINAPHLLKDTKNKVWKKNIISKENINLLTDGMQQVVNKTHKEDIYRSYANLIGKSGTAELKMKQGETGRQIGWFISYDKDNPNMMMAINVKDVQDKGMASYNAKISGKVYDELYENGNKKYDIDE
In short: (§4)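 Competition against [14C]benzylpenicillin. Membranes came from penicillinase-plasmid-cured MRSA lysed with lysostaphin (100 μg/ml), DNase (1 μg/ml) and sonication in 50 mM sodium phosphate, 10 mM MgCl2, pH 7.0. They were collected at 5,000 × g for 10 min, then 100,000 × g for 60 min, at final 8 mg/ml protein. Compound was added for 30 min, then label for 30 min, at 37°C. IC50 for 50% label-binding inhibition to PBP 2a was read by imaging analyzer.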

[20] = target: T1, MecA; assay: Binding affinity to PBP2a in methicillin-resistant Staphylococcus aureus 123-1 by [14C]benzylpenicillin labelled competitive assay; in short: as §4
[21] = tested on: Pseudomonas aeruginosa; assay: Antibacterial activity against Pseudomonas aeruginosa clinical isolates by broth microdilution method; format: functional; in short: as §2
[22] = tested on: Staphylococcus aureus; assay: Antibacterial activity against methicillin-resistant Staphylococcus aureus 12386-1 expressing PBP 2a by broth microdilution method; format: functional
In short: (§5)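 Standard broth microdilution in cation-adjusted Mueller-Hinton broth (25 mg Ca2+ and 12.5 mg Mg2+ per liter), inoculum 4×10^5 CFU/ml. Isolates were 60 German MRSA clinical strains, and penicillinase-plasmid-cured MRSA 123-1 and 12386-1. QC strain was S. aureus ATCC 29213.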

[23] = tested on: Pseudomonas aeruginosa; assay: Antibacterial activity against imipenem-resistant Pseudomonas aeruginosa clinical isolates by broth microdilution method; format: functional
In short: (§6)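 Standard broth microdilution in cation-adjusted Mueller-Hinton broth (25 mg Ca2+ and 12.5 mg Mg2+ per liter), inoculum 4×10^5 CFU/ml. MIC is the lowest concentration completely inhibiting […] growth in wells. […] P. aeruginosa ATCC 27853 serves as QC strain.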

[24] = tested on: Staphylococcus aureus; assay: Antibacterial activity against methicillin-resistant Staphylococcus aureus 123-1 expressing PBP 2a by broth microdilution method; format: functional; in short: as §5
[25] = tested on: Staphylococcus aureus; assay: Antibacterial activity against methicillin-resistant Staphylococcus aureus by broth microdilution method; format: functional; in short: as §5
[26] = tested on: Pseudomonas aeruginosa; assay: Antibacterial activity against meropenem-resistant Pseudomonas aeruginosa clinical isolates by broth microdilution method; format: functional; in short: as §6

SMILES	MIC [1] [µg/mL]	MIC [2] [µg/mL]	MIC [3] [µg/mL]	Ratio [4]	Ratio [5]	Ratio [6]	MIC [7] [µg/mL]	Ratio [8]	Ratio [9]	Ratio [10]	MIC [11] [µg/mL]	MIC [12] [µg/mL]	MIC [13] [µg/mL]	Ratio [14]	MIC [15] [µg/mL]	MIC [16] [µg/mL]	Ratio [17]	MIC [18] [µg/mL]	pIC50 [19]	pIC50 [20]	also measured
NCC[C@H](O)C(=O)N[C@@H]1C[C@H](N)[C@@H](O[C@H]2O[C@H](CN)[C@@H](O)[C@H](O)[C@H]2O)[C@H](O)[C@H]1O[C@H]1O[C@H](CO)[C@@H](O)[C@H](N)[C@H]1O [AMIKACIN]	4 (≈ 6.83 µM)	8 (≈ 13.7 µM)	4 (≈ 6.83 µM)	0.125	2	1	8 (≈ 13.7 µM)	1	1	2	4 (≈ 6.83 µM)	0.5 (≈ 0.854 µM)	2 (≈ 3.42 µM)	2	4 (≈ 6.83 µM)	4 (≈ 6.83 µM)	0.5	8 (≈ 13.7 µM)			
CC(C)(O/N=C(\C(=O)N[C@@H]1C(=O)N2C(C(=O)[O-])=C(C[n+]3ccccc3)CS[C@H]12)c1csc(N)n1)C(=O)O [CEFTAZIDIME]	8 (≈ 14.6 µM)	128 (≈ 234 µM)	2 (≈ 3.66 µM)	0.5	64	4	128 (≈ 234 µM)	1	4	64	2 (≈ 3.66 µM)	1 (≈ 1.83 µM)	1 (≈ 1.83 µM)	64	2 (≈ 3.66 µM)	8 (≈ 14.6 µM)	0.5	128 (≈ 234 µM)			
C[C@@H](O)[C@H]1C(=O)N2C(C(=O)O)=C(SCCNC=N)C[C@H]12 [IMIPENEM ANHYDROUS]	8 (≈ 26.7 µM)	1 (≈ 3.34 µM)	16 (≈ 53.4 µM)				1 (≈ 3.34 µM)				1 (≈ 3.34 µM)	0.5 (≈ 1.67 µM)	4 (≈ 13.4 µM)		1 (≈ 3.34 µM)	1 (≈ 3.34 µM)		32 (≈ 107 µM)	3.60	3.25	MIC50 [21]: 2 µg/mL (≈ 6.68 µM); MIC90 [21]: 32 µg/mL (≈ 107 µM); MIC [22]: 16 µg/mL (≈ 53.4 µM); MIC [23]: ≥ 16 µg/mL; MIC [24]: 32 µg/mL (≈ 107 µM); MIC50 [25]: 4 µg/mL (≈ 13.4 µM); MIC90 [25]: > 32 µg/mL
C[C@H]1COc2c(N3CCN(C)CC3)c(F)cc3c(=O)c(C(=O)O)cn1c23.C[C@H]1COc2c(N3CCN(C)CC3)c(F)cc3c(=O)c(C(=O)O)cn1c23.O [LEVOFLOXACIN]			0.5				0.25				0.5	8	8		0.5			0.25			
C[C@@H](O)[C@H]1C(=O)N2C(C(=O)O)=C(S[C@@H]3CN[C@H](C(=O)N(C)C)C3)[C@H](C)[C@H]12 [MEROPENEM]	16 (≈ 41.7 µM)	2 (≈ 5.22 µM)	4 (≈ 10.4 µM)	1	2	4	1 (≈ 2.61 µM)	8	32	4	0.5 (≈ 1.3 µM)	0.5 (≈ 1.3 µM)	1 (≈ 2.61 µM)	32	0.5 (≈ 1.3 µM)	2 (≈ 5.22 µM)	2	16 (≈ 41.7 µM)	3.86	3.47	MIC50 [21]: 1 µg/mL (≈ 2.61 µM); MIC90 [21]: 16 µg/mL (≈ 41.7 µM); MIC [22]: 16 µg/mL (≈ 41.7 µM); MIC [26]: ≥ 16 µg/mL; MIC [24]: 32 µg/mL (≈ 83.4 µM); MIC50 [25]: 8 µg/mL (≈ 20.9 µM); MIC90 [25]: 32 µg/mL (≈ 83.4 µM)
C[C@@H](O)[C@H]1C(=O)N2C(C(=O)O)=C(S[C@H]3C[C@@H](C(=O)N4CC[C@H](NC(=O)CNC(=N)N)C4)N(C)C3)[C@H](C)[C@H]12 [TOMOPENEM]	2 (≈ 3.72 µM)	1 (≈ 1.86 µM)	1 (≈ 1.86 µM)	1	2	2	0.5 (≈ 0.93 µM)	4	8	4	0.25 (≈ 0.465 µM)	0.25 (≈ 0.465 µM)	0.5 (≈ 0.93 µM)	32	0.25 (≈ 0.465 µM)	0.5 (≈ 0.93 µM)	2	8 (≈ 14.9 µM)	5.27	5.01	MIC50 [21]: 0.5 µg/mL (≈ 0.93 µM); MIC90 [21]: 4 µg/mL (≈ 7.44 µM); MIC [22]: 8 µg/mL (≈ 14.9 µM); MIC [24]: 8 µg/mL (≈ 14.9 µM); MIC50 [25]: 4 µg/mL (≈ 7.44 µM); MIC90 [25]: 8 µg/mL (≈ 14.9 µM)
